This note sets out measurements from ChEMBL document CHEMBL1135657, “Novel dual inhibitors of AChE and MAO derived from hydroxy aminoindan and phenethylamine as potential treatment for Alzheimer's disease” (J Med Chem, 2002).

Data set [1] addresses T1, Amine oxidase [flavin-containing] A (Rattus norvegicus, UniProt P21396).
T1 sequence (P21396 whole entry): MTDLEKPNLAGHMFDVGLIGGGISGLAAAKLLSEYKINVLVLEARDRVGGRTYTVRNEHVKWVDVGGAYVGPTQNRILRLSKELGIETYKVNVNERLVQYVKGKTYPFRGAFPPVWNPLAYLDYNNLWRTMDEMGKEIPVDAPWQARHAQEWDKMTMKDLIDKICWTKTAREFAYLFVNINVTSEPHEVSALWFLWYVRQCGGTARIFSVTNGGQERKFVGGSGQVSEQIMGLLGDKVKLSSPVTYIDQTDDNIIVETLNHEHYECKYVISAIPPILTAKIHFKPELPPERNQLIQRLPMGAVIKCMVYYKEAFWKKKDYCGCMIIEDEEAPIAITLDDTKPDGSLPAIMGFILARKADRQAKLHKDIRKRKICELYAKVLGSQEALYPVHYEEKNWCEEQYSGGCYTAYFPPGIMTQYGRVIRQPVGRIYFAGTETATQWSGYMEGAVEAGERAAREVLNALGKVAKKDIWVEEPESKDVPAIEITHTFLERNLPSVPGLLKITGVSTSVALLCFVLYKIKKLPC
In words: In vitro inhibitory concentration against Monoamine oxidase A of rat brain homogenates; value ranges from 100-340. It counts as tissue-based.

Data set [2] addresses T2, Acetylcholinesterase (Homo sapiens, UniProt P22303). In words: In vitro inhibitory concentration against purified Acetylcholinesterase of human erythrocytes; value ranges from 91.8-732.
The target of data set [3] is T3, Butyrylcholinesterase (Equus caballus, UniProt Q9N1N9). In words: In vitro inhibitory concentration against Butyrylcholinesterase of horse serum; value ranges from 1.38-1.65. In short, it runs like this: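 Ellman assay followed, with 200 µM butyrylthiocholine as substrate. Runs were in triplicate with four-point dose-response curves. IC50 and fiducial limits came from log concentration versus % inhibition.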

The target of data set [4] is T4, Amine oxidase [flavin-containing] B (Rattus norvegicus, UniProt P19643).
T4 sequence (P19643 whole entry): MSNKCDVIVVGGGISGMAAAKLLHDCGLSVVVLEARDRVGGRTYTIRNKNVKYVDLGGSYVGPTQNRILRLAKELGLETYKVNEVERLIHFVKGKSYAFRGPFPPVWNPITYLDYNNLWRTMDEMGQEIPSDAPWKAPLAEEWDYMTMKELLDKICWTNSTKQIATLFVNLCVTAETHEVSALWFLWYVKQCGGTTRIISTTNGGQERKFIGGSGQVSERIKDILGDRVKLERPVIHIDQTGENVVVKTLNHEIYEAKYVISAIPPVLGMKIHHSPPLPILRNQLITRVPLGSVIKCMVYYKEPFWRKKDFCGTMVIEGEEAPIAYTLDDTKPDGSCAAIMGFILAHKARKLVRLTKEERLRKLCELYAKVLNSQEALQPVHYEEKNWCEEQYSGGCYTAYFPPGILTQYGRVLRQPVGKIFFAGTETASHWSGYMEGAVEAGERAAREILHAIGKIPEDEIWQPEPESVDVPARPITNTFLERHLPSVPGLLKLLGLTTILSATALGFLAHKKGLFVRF
The data set is described as follows: In vitro inhibitory concentration against Monoamine oxidase B of rat brain homogenates; value ranges from 0.07-0.59. It counts as tissue-based. In short, it runs like this: (§1)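 Rat brain homogenate (in 0.3 M sucrose) as enzyme source; compounds diluted 10⁻²M to 10⁻⁹M in 0.05 M phosphate buffer with 0.15 μM clorgyline; preincubated 60 min at 37 °C, then 10 μM ¹⁴C-phenylethylamine added for 20 min more; stopped with citric acid; metabolites extracted into toluene/ethyl acetate, scintillation counted; activity as % of control, tranylcypromine blank.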

Data set [5] has as its target T1, Amine oxidase [flavin-containing] A. In words: In vitro inhibitory concentration against Monoamine oxidase A of rat brain homogenates; value ranges from 600-1100. Format: tissue-based.
For data set [6], the target named is T4, Amine oxidase [flavin-containing] B. In words: In vitro inhibitory concentration against Monoamine oxidase B of rat brain homogenates; value ranges from 150-360. It counts as tissue-based.
Data set [7] deals with T2, Acetylcholinesterase. In words: In vitro inhibitory concentration against purified Acetylcholinesterase of human erythrocytes.
Data set [8] addresses T2, Acetylcholinesterase. In words: In vitro inhibitory concentration against purified Acetylcholinesterase of human erythrocytes; value ranges from 22.2-56.8.
The target in data set [9] is T4, Amine oxidase [flavin-containing] B. In words: In vitro inhibitory concentration against Monoamine oxidase B of rat brain homogenates. Format: tissue-based.
The target in data set [10] is T1, Amine oxidase [flavin-containing] A. The data set is described as follows: In vitro inhibitory concentration against Monoamine oxidase A of rat brain homogenates; value ranges from 100-310. It counts as tissue-based.
Data set [11] shares this target. The data set is described as follows: In vitro inhibitory concentration against Monoamine oxidase A of rat brain homogenates; value ranges from 11-38. Format: tissue-based.
Data set [12] addresses T2, Acetylcholinesterase. The data set is described as follows: In vitro inhibitory concentration against purified Acetylcholinesterase of human erythrocytes; value ranges from 5.6-11.9.
Data set [13] has as its target T4, Amine oxidase [flavin-containing] B. The data set is described as follows: In vitro inhibitory concentration against Monoamine oxidase B of rat brain homogenates; value ranges from 0.19-0.26. It counts as tissue-based. In short, it runs like this:
as §1

For data set [14], the target named is T1, Amine oxidase [flavin-containing] A. The data set is described as follows: In vitro inhibitory concentration against Monoamine oxidase A of rat brain homogenates; value ranges from 0.8-1.0. It counts as tissue-based.
Data set [15] has as its target T2, Acetylcholinesterase. In words: In vitro inhibitory concentration against purified Acetylcholinesterase of human erythrocytes; value ranges from 1.7-2.5.
For data set [16], the target named is T4, Amine oxidase [flavin-containing] B. The data set is described as follows: In vitro inhibitory concentration against Monoamine oxidase B of rat brain homogenates; value ranges from 0.019-0.021. Format: tissue-based. In short, it runs like this: as §1
Data set [17] addresses T1, Amine oxidase [flavin-containing] A. In words: In vitro inhibitory concentration against Monoamine oxidase A of rat brain homogenates; value ranges from 0.005-0.010. Format: tissue-based.
Data set [18] can be described thus: Bimolecular rate constant for carbamoylation of ACHE. It counts as ADME. In short, it runs like this:
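Human erythrocyte AChE preincubated with inhibitor at 37 °C in 0.1 M phosphate buffer, pH 7.4, under Ellman conditions with 200 µM […]. Pseudo-first-order rate constants (k_obs) for progressive inhibition were obtained at 4-5 inhibitor concentrations. The apparent bimolecular carbamylation constant k_i was calculated from these.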

Data set [19] is described as follows: Pseudo-first order rate constant for carbamoylation of ACHE at 100 (uM) concentration. Format: ADME. In short, it runs like this:
(§2)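 Human erythrocyte AChE, same Ellman conditions: 200 µM […], 60 min preincubation at 37 °C, 0.1 M phosphate pH 7.4. Progressive inhibition followed at 4-5 inhibitor concentrations. Pseudo-first-order k_obs (min⁻¹) derived per concentration; apparent bimolecular carbamylation constant k_i calculated from these.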

Data set [20] is described as follows: Pseudo-first order rate constant for carbamoylation of ACHE at 200 (uM) concentration. It counts as ADME. In short, it runs like this: as §2
Data set [21] can be described thus: Pseudo-first order rate constant for carbamoylation of ACHE at 300 (uM) concentration. Format: ADME. In short, it runs like this:
as §2

Data set [22] is described as follows: Pseudo-first order rate constant for carbamoylation of ACHE at 400 (uM) concentration. It counts as ADME. In short, it runs like this: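 Pseudo-first-order rate constants kobs measured at 4-5 inhibitor concentrations following Bar-On et al. Apparent bimolecular carbamylation constant ki calculated from these.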
Data set [23] in a line: Pseudo-first order rate constant for carbamoylation of ACHE at 50 (uM) concentration. It counts as ADME. In short, it runs like this: as §2
The target of data set [24] is T3, Butyrylcholinesterase. The data set is described as follows: In vitro inhibitory concentration against Butyrylcholinesterase of horse serum; value ranges from 1.54-2.83.
Data set [25] deals with T2, Acetylcholinesterase.
In data set [26] the target is T2, Acetylcholinesterase. In words: In vitro inhibitory concentration against purified Acetylcholinesterase of human erythrocytes; value ranges from 9.8-157.
Data set [27] has as its target T3, Butyrylcholinesterase.
Data set [28] addresses T4, Amine oxidase [flavin-containing] B. The data set is described as follows: In vitro inhibitory concentration against Monoamine oxidase B of rat brain homogenates; value ranges from 1.6-2.9. It counts as tissue-based.
Data set [29] deals with T1, Amine oxidase [flavin-containing] A. The data set is described as follows: In vitro inhibitory concentration against Monoamine oxidase A of rat brain homogenates; value ranges from 1.0-1.8. Format: tissue-based.
The target in data set [30] is T2, Acetylcholinesterase. The data set is described as follows: In vitro inhibitory concentration against purified Acetylcholinesterase of human erythrocytes; value ranges from 1.27-1.86.
Data set [31] has as its target T2, Acetylcholinesterase. The data set is described as follows: In vitro inhibitory concentration against purified Acetylcholinesterase of human erythrocytes; value ranges from […]-[…].
In data set [32] the target is T1, Amine oxidase [flavin-containing] A. The data set is described as follows: In vitro inhibitory concentration against Monoamine oxidase A of rat brain homogenates. It counts as tissue-based.

T3 sequence (Q9N1N9 whole entry): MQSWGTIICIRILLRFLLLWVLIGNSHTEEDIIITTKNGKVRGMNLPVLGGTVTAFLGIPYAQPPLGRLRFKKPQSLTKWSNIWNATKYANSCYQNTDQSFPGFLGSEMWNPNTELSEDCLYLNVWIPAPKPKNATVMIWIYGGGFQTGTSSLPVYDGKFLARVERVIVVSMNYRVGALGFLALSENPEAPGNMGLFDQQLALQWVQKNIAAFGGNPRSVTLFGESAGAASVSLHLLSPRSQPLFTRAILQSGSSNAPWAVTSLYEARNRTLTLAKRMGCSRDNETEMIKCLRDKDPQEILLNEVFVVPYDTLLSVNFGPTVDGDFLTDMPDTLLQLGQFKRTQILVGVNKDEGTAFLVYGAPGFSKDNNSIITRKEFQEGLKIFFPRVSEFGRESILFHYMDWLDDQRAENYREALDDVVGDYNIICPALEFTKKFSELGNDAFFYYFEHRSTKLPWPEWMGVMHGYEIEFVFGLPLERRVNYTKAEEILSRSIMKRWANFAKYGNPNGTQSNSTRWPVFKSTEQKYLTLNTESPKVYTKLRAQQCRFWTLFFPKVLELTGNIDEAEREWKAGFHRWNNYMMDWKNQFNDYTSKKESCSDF
T2 sequence (P22303 whole entry): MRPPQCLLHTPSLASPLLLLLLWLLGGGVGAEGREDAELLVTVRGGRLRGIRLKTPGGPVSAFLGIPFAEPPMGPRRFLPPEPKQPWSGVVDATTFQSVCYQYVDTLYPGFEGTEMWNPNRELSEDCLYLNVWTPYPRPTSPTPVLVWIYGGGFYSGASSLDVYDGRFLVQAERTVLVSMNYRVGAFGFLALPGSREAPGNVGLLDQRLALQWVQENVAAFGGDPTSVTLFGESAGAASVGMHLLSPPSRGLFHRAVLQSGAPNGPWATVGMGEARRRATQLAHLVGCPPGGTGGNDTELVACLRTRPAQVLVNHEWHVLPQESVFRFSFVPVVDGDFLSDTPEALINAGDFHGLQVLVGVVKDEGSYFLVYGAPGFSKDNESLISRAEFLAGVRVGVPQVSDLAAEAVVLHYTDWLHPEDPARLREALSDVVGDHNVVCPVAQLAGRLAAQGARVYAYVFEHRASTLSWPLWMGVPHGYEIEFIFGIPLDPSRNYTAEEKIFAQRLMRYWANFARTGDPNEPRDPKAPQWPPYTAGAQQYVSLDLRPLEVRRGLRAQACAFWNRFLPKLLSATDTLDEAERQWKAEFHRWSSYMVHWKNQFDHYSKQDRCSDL

With `C#CCNC(C)Cc1ccccc1` (configuration not stated), half-maximal inhibition in data set [1] (IC50) was put at 195 µM.
For the compound `C#CCN(C)C(C)Cc1cccc(OC(=O)N(C)CC)c1` (configuration not stated), the IC50 is 234 µM on Acetylcholinesterase [2], 1.5 µM against Butyrylcholinesterase [3] and 0.1 µM in [4].
For `C#CCNC(C)Cc1cccc(O)c1` (configuration not stated), the IC50 came out at 830 µM in [5] and 230 µM in data set [6].
Consider `CC(c1cccc(OC(=O)N(C)C)c1)N(C)C` (configuration not stated), for which half-maximal inhibition on Acetylcholinesterase [7] (IC50) required 0.03 µM.
As for `CCN(C)C(=O)Oc1cccc(CCN)c1`, the IC50 on Acetylcholinesterase [8] was 35.5 µM; in [9], over 1000 µM; in data set [10] it was 180 µM.
Consider `CCN(C)C(=O)Oc1cccc(CCNC)c1`, for which the values for the IC50 in data set [9] and in data set [11] were over 1000 µM and 20 µM, respectively.
With `C#CCN(C)[C@H](C)Cc1cccc(OC(=O)N(C)C2CCCCC2)c1`, the IC50 against Acetylcholinesterase [12] is 7.9 µM; in data set [13] it was 0.22 µM; in data set [14], 0.9 µM.
`C#CCN(C)[C@H](C)Cc1cccc(OC(=O)N(C)CCCCCC)c1` gave an IC50 on Acetylcholinesterase [15] of 2 µM.
Consider `C#CCN(C)[C@@H]1CCc2ccc(O)cc21`, for which the IC50 in data set [16] came out at 0.02 µM; in data set [17] it was 0.007 µM.
In the case of `C#CCN[C@@H]1CCc2ccc(OC(=O)N(C)CC)cc21.Cl`, the “Bimolecular carbamoylation rate constant (ki)” value in [18] came out at 1.7 M⁻¹ s⁻¹. Further, the K obs in data set [19] was determined as 21 min⁻¹; in [20] it was 32 min⁻¹; in data set [21] it was 42 min⁻¹; in data set [22] it was 52 min⁻¹; in data set [23] it was 16 min⁻¹. Further, the IC50 is 1.98 µM on Butyrylcholinesterase [24], over 1000 µM in data set [9] and 31.8 µM at Acetylcholinesterase [25].
As for `C#CCN(C)C(C)Cc1cccc(OC(=O)N(C)CCC)c1` (configuration not stated), the IC50 on Acetylcholinesterase [26] came out at 33.1 µM; at Butyrylcholinesterase [27], 22.8 µM.
Consider `C#CCNC1CCc2cccc(O)c21` (configuration not stated), for which the 50% inhibitory concentration (IC50) stood at 2.1 µM in [28] and 1.3 µM in data set [29].
With `CN(C)C(=O)Oc1ccc2c(c1)C(N)CCC2` (configuration not stated), the IC50 on Acetylcholinesterase [30] amounted to 1.48 µM.
`CCCNC1CCc2ccc(OC(=O)N(C)CC)cc21` (configuration not stated): the IC50 on Acetylcholinesterase [31] amounted to 3.6 µM.
On to `C#CCNC1CCc2ccc(OC(=S)N(C)CC)cc21` (configuration not stated), for which the IC50 against Acetylcholinesterase [7] is over 500 µM.
For `CCCN(C)C(=O)Oc1cccc2c1C(N)CC2` (configuration not stated), the IC50 in data set [9] is over 1000 µM; in [32] it was 1000 µM.
On Acetylcholinesterase [7], `C#CCN(C)C1CCc2cccc(OC(=O)N(C)CCC)c21` (configuration not stated) came in with a half-maximal inhibitory concentration (IC50) of over 1000 µM.
